One assay concerns the target T1, R24M PTP1B (Homo sapiens, UniProt P18031, R24M).
T1 sequence (P18031 1-321 R24M): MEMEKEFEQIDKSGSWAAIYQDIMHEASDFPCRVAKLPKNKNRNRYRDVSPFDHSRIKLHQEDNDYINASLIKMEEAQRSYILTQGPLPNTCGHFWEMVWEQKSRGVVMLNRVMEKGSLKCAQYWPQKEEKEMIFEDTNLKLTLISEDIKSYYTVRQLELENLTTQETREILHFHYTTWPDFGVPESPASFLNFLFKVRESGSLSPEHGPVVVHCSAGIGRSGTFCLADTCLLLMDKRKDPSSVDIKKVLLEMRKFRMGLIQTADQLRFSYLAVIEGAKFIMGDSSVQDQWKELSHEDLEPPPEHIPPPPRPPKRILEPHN
Description: PTP assay, R24M PTP1B. Format: biochemical. To be noted: for Km / kcat / kcat/KM x 10^7: R24M PTP1B aa 1–321, pH 7.4; for WT/R24M: ratio of kcat/KM, WT over R24M PTP1B (fold reduction by the mutation). The procedure, abridged: (§1)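 E. coli-expressed catalytic domains were used: wild-type, R24M or R47E PTP1B (aa 1–321), and SHP-1 (aa 205–595). Reactions started with PTP (0.5–20000 nM final) and dephosphorylation was monitored continuously at 282 nm. kcat, KM and kcat/KM came from initial-rate fits (Michaelis–Menten, or V = kcat[E][S]/KM when KM >> [S]) or from fits of progress curves.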

Another assay deals with T2, PTP1B (Homo sapiens, UniProt P18031).
T2 sequence (P18031 1-321): T1 sequence (P18031 1-321 R24M) with M24R
Kind of assay: PTP assay, wild-type PTP1B. The conditions noted are these: for kcat/KM x 10^7: WT PTP1B aa 1–321, pH 7.4; for kcat/KM x10^6: WT catalytic domain aa 1–321, 100 mM HEPES pH 7.4, monitored at 282 nm. Format: biochemical. The procedure, abridged:
as §1

The target in a further assay is T3, R47E PTP1B (Homo sapiens, UniProt P18031, R47E).
T3 sequence (P18031 1-321 R47E): T1 sequence (P18031 1-321 R24M) with M24R, R47E
Kind of assay: PTP assay, R47E PTP1B. Format: biochemical. The conditions noted are these: for Km / kcat / kcat/KM x 10^7: R47E PTP1B aa 1–321, pH 7.4; for WT/R47E: ratio of kcat/KM, WT over R47E PTP1B (fold decrease by the mutation). The essentials:
as §1

The target in a further assay is T4, PTP-PEST (Homo sapiens, UniProt Q05209).
T4 sequence (Q05209 5-300): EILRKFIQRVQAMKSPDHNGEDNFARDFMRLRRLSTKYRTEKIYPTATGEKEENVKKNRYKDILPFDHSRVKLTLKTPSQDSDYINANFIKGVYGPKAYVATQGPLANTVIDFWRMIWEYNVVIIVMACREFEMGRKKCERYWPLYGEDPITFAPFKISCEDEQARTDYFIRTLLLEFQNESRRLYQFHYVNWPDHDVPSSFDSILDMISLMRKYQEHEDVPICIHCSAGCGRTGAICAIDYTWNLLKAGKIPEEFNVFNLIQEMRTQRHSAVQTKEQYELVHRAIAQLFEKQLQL
Kind of assay: PTP assay with pY peptide substrates, PTP-PEST. Format: biochemical. To be noted: catalytic domain; pH 7.4.

The target in a further assay is T5, SHP-2 (Homo sapiens, UniProt Q06124).
T5 sequence (Q06124 199-593): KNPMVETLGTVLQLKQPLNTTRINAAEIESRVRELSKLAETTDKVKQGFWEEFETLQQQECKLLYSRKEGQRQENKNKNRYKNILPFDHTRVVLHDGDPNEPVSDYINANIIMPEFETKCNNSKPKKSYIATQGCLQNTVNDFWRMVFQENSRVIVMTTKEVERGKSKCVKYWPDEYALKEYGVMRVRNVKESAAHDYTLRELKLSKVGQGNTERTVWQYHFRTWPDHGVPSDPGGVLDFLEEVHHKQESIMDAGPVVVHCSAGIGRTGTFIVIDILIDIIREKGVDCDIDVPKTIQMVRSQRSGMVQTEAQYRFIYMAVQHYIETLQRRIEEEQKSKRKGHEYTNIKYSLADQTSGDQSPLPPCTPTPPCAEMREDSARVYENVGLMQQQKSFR
The conditions noted are these: catalytic domain; cited from earlier work.

For the next assay, the target named is SHP-1 (Homo sapiens, UniProt P29350). To be noted: catalytic domain; cited from earlier work.
Sequence of SHP-1 (P29350 205-595): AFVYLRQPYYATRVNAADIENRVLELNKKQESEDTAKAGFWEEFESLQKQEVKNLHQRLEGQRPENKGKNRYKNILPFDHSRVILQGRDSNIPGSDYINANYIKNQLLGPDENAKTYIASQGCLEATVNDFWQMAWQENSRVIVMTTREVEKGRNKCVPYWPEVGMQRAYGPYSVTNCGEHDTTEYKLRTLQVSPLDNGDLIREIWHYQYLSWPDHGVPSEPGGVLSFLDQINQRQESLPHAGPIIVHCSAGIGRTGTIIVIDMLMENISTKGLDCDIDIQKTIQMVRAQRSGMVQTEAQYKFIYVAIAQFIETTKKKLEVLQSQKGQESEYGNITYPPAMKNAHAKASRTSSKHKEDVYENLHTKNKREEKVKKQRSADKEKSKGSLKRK

The term Km denotes the substrate concentration at which the rate is half of its maximum. By kcat is commonly meant the maximal rate divided by the concentration of active sites. A word on the kcat/KM: it is the turnover number divided by the Michaelis constant.

Positions count from the first letter of the chain named.

As to AApYAAADD, at R24M PTP1B, the Km was found to be 8.7 ± 0.4 µM, the kcat came to 37 ± 1 s⁻¹, the “kcat/KM x 10^7” value is recorded as 0.43 x 10^7 M^−1 s^−1 and the WT/R24M came to 2.3. The “kcat/KM x 10^7” value on PTP1B was 0.97 x 10^7 M^−1 s^−1. On R47E PTP1B, the Km is 10 ± 1 µM, the kcat came to 35 ± 1 s⁻¹, the “kcat/KM x 10^7” value is 0.35 x 10^7 M^−1 s^−1 and the WT/R47E is listed as 2.8.
Turning to AApYAADDA, at R24M PTP1B, the Km stood at 6.9 ± 0.1 µM, the kcat is 38 ± 1 s⁻¹, the “kcat/KM x 10^7” value is on record as 0.55 x 10^7 M^−1 s^−1 and the WT/R24M stood at 2.0. Besides, on PTP1B, the “kcat/KM x 10^7” value is on record as 1.1 x 10^7 M^−1 s^−1. Moreover, on R47E PTP1B, the Michaelis-Menten constant (Km) amounted to 11 ± 2 µM, the catalytic constant (kcat) is 36 ± 2 s⁻¹, the “kcat/KM x 10^7” value is given as 0.32 x 10^7 M^−1 s^−1 and the WT/R47E is recorded as 3.4.
For the substance AApYADDAA, on R24M PTP1B, the Km stood at 6.4 ± 0.2 µM, the catalytic constant (kcat) was determined as 38 ± 1 s⁻¹, the “kcat/KM x 10^7” value is 0.59 x 10^7 M^−1 s^−1 and the WT/R24M came to 2.4. Also, at PTP1B, the “kcat/KM x 10^7” value is reported as 1.4 x 10^7 M^−1 s^−1. At R47E PTP1B, the Km was determined as 12 ± 1 µM, the kcat was found to be 34 ± 1 s⁻¹, the “kcat/KM x 10^7” value is reported as 0.29 x 10^7 M^−1 s^−1 and the WT/R47E came out at 4.8.
Consider AApYDDAAA, for which, on R24M PTP1B, the “kcat/KM x 10^7” value is on record as 0.027 x 10^7 M^−1 s^−1 and the WT/R24M came to 16. For the same substance, the “kcat/KM x 10^7” value at PTP1B was 0.43 x 10^7 M^−1 s^−1. Further, at R47E PTP1B, the Km amounted to 34 ± 2 µM, the kcat was 33 ± 2 s⁻¹, the “kcat/KM x 10^7” value is 0.097 x 10^7 M^−1 s^−1 and the WT/R47E amounted to 4.4.
For AApYDDIDE, at R24M PTP1B, the Km is 37 ± 1 µM, the kcat is 42 ± 1 s⁻¹, the “kcat/KM x 10^7” value is recorded as 0.11 x 10^7 M^−1 s^−1 and the WT/R24M worked out at 10. In addition, on PTP1B, the “kcat/KM x 10^7” value is reported as 1.1 x 10^7 M^−1 s^−1 and the “kcat/KM x10^6” value is given as 11 x10^6 M^−1 s^−1. For the same substance, at R47E PTP1B, the Km stood at 56 ± 2 µM, the kcat came to 43 ± 1 s⁻¹, the “kcat/KM x 10^7” value is given as 0.076 x 10^7 M^−1 s^−1 and the WT/R47E was 14.
For AApYIRKRA, on R24M PTP1B, the Michaelis constant (Km) was 52 ± 3 µM, the kcat came to 34 ± 1 s⁻¹, the “kcat/KM x 10^7” value is recorded as 0.065 x 10^7 M^−1 s^−1 and the WT/R24M was 0.62. Moreover, the “increased PTP1B activity by R24M mutation” value at R24M PTP1B (R24M relative to WT) came to 1.6 fold. Further, at PTP1B, the “kcat/KM x 10^7” value is listed as 0.042 x 10^7 M^−1 s^−1. At R47E PTP1B, the Km was found to be 89 ± 3 µM, the kcat came to 34 ± 2 s⁻¹, the “kcat/KM x 10^7” value is recorded as 0.038 x 10^7 M^−1 s^−1 and the WT/R47E was 1.1.
For AApYWAYDD, at PTP1B, the “kcat/KM x10^6” value is given as 15 x10^6 M^−1 s^−1.
Take ARKRIpYAA: the “kcat/KM x 10^7” value at PTP1B was 0.025 x 10^7 M^−1 s^−1. At R47E PTP1B, the Km stood at 31 ± 4 µM, the kcat amounted to 37 ± 2 s⁻¹, the “kcat/KM x 10^7” value is 0.12 x 10^7 M^−1 s^−1 and the WT/R47E is on record as 0.21. On R47E PTP1B (R47E relative to WT), the “increased PTP1B activity by R47E mutation” value is 5 fold.
Ac-AApYDLDEY-NH2: the “kcat/KM x10^6” value on PTP1B was 18 x10^6 M^−1 s^−1. Further, the kcat/KM on PTP-PEST turned out to be 1.3e+08 M⁻¹ s⁻¹.
As for Ac-ASSDEpYAA-NH2, on R24M PTP1B, the Michaelis-Menten constant (Km) turned out to be 3.8 ± 0.2 µM, the kcat amounted to 32 ± 1 s⁻¹, the “kcat/KM x 10^7” value is reported as 0.84 x 10^7 M^−1 s^−1 and the WT/R24M worked out at 2.0. On PTP1B, the “kcat/KM x 10^7” value is 1.7 x 10^7 M^−1 s^−1 and the “kcat/KM x10^6” value is recorded as 17 x10^6 M^−1 s^−1. Further, at R47E PTP1B, the Km was 32 ± 1 µM, the kcat was determined as 31 ± 1 s⁻¹, the “kcat/KM x 10^7” value was 0.097 x 10^7 M^−1 s^−1 and the WT/R47E came out at 18. Also, the kcat/KM on PTP-PEST is 7.2e+06 M⁻¹ s⁻¹.
Regarding Ac-AWGPLpYDEVQM-NH2, on R24M PTP1B, the Km was 5 ± 0.5 µM, the kcat was found to be 36 ± 1 s⁻¹, the “kcat/KM x 10^7” value is given as 0.72 x 10^7 M^−1 s^−1 and the WT/R24M is reported as 2.3. In addition, the “kcat/KM x 10^7” value at PTP1B is reported as 1.7 x 10^7 M^−1 s^−1. On R47E PTP1B, the Km was 5.6 ± 0.4 µM, the kcat was found to be 34 ± 2 s⁻¹, the “kcat/KM x 10^7” value is on record as 0.61 x 10^7 M^−1 s^−1 and the WT/R47E stood at 2.8.
For DPRGIpYDQVAG, at R24M PTP1B, the Km came to 71 ± 1 µM, the kcat worked out at 36 ± 1 s⁻¹, the “kcat/KM x 10^7” value was 0.051 x 10^7 M^−1 s^−1 and the WT/R24M is reported as 7.6. In addition, the “kcat/KM x 10^7” value at PTP1B is on record as 0.38 x 10^7 M^−1 s^−1. In addition, on R47E PTP1B, the Km is 23 ± 1 µM, the kcat is 35 ± 1 s⁻¹, the “kcat/KM x 10^7” value is reported as 0.15 x 10^7 M^−1 s^−1 and the WT/R47E stood at 2.5.
As to EEDNAWpYAA, at R24M PTP1B, the Km came out at 1.9 ± 0.1 µM, the turnover number (kcat) stood at 35 ± 1 s⁻¹, the “kcat/KM x 10^7” value is 1.8 x 10^7 M^−1 s^−1 and the WT/R24M is 1.2. Moreover, on PTP1B, the “kcat/KM x 10^7” value is recorded as 2.1 x 10^7 M^−1 s^−1 and the “kcat/KM x10^6” value is on record as 21 x10^6 M^−1 s^−1. In addition, at R47E PTP1B, the Km amounted to 9.5 ± 0.4 µM, the kcat worked out at 32 ± 1 s⁻¹, the “kcat/KM x 10^7” value is recorded as 0.33 x 10^7 M^−1 s^−1 and the WT/R47E was 6.4.
As to EIFDFpYAA, on SHP-2, the Km is 54 ± 6 µM, the kcat was 26 ± 1 s⁻¹ and the “kcat/KM x10^6” value is on record as 0.48 x10^6 M^−1 s^−1. In addition, on SHP-1, the Km was 27 ± 4 µM, the kcat was 32 ± 2 s⁻¹ and the “kcat/KM x10^6” value is listed as 1.2 x10^6 M^−1 s^−1.
FDIDIpYAA: on SHP-2, the Km is 39 ± 5 µM, the kcat is 30 ± 2 s⁻¹ and the “kcat/KM x10^6” value is reported as 0.77 x10^6 M^−1 s^−1. At SHP-1, the Km is 13 ± 1 µM, the kcat is 33 ± 1 s⁻¹ and the “kcat/KM x10^6” value was 2.5 x10^6 M^−1 s^−1.
For FYDIDpYAA, at SHP-2, the Km is 66 ± 13 µM, the kcat was 50 ± 4 s⁻¹ and the “kcat/KM x10^6” value is 0.75 x10^6 M^−1 s^−1. On SHP-1, the Km was 28 ± 2 µM, the kcat is 66 ± 2 s⁻¹ and the “kcat/KM x10^6” value was 2.4 x10^6 M^−1 s^−1.
WAGDDpYAA: at SHP-2, the Km is 68 ± 15 µM, the kcat is 36 ± 3 s⁻¹ and the “kcat/KM x10^6” value is 0.53 x10^6 M^−1 s^−1. At SHP-1, the Km was 45 ± 5 µM, the catalytic constant (kcat) is 57 ± 2 s⁻¹ and the “kcat/KM x10^6” value was 1.3 x10^6 M^−1 s^−1.

These data come from PMC3954597 (Biochemistry, 2014).
